Converted amounts (≈) assume the structure as drawn.
Experiments:
Streptococcus pyogenes [1] = assay: Ratio of MIC for CAM to MIC for test compound for antibacterial activity against erythromycin-resistant Streptococcus pyogenes 2 clinical isolate incubated for 24 hrs by broth dilution method; format: functional
Summary of the method: (§1)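 Ratio of clarithromycin MIC to compound MIC. Both MICs come from CLSI broth microdilution in cation-adjusted Mueller-Hinton broth with 2-fold dilutions, log-phase inoculum and 24 h at 37 °C, read by turbidity as the last clear well.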

Streptococcus pyogenes [2] = assay: Antibacterial activity against erythromycin-resistant Streptococcus pyogenes 2 clinical isolate incubated for 24 hrs by broth dilution method; format: functional
Streptococcus pyogenes [3] = assay: Antibacterial activity against erythromycin-susceptible Streptococcus pyogenes 1 clinical isolate incubated for 24 hrs by broth dilution method; format: functional
Summary of the method: (§2)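 CLSI broth microdilution in cation-adjusted Mueller-Hinton broth. Twofold dilutions spanned 0.25–128 or 0.5–256 µg/mL, with CAM and AZM as controls. Log-phase bacteria were added and incubated 24 h at 37 °C. MIC was read by turbidity as the concentration of the last clear well.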

Staphylococcus aureus [4] = assay: Ratio of MIC for CAM to MIC for test compound for antibacterial activity against penicillin-resistant Staphylococcus aureus ATCC 31007 incubated for 24 hrs by broth dilution method; format: functional; summary of the method: as §1
Staphylococcus aureus [5] = assay: Ratio of MIC for CAM to MIC for test compound for antibacterial activity against methicillin-resistant Staphylococcus aureus ATCC 43300 incubated for 24 hrs by broth dilution method; format: functional; summary of the method: as §1
Staphylococcus aureus [6] = assay: Antibacterial activity against methicillin-resistant Staphylococcus aureus ATCC 43300 incubated for 24 hrs by broth dilution method; format: functional; details: ATCC 43300, 24 h
Streptococcus pneumoniae [7] = assay: Ratio of MIC for CAM to MIC for test compound for antibacterial activity against erythromycin-resistant Streptococcus pneumoniae AB11 expressing the ermB and mefA incubated for 24 hrs by broth dilution method; format: functional; summary of the method: as §1
Bacillus subtilis = assay: Antibacterial activity against penicillin-susceptible Bacillus subtilis ATCC 9372 incubated for 24 hrs by broth dilution method; format: functional; details: ATCC 9372, 24 h; summary of the method: as §2
Staphylococcus aureus [8] = assay: Antibacterial activity against erythromycin-susceptible Staphylococcus aureus ATCC 25923 incubated for 24 hrs by broth dilution method; format: functional; details: ATCC 25923, 24 h; summary of the method: as §2
Staphylococcus aureus [9] = assay: Antibacterial activity against penicillin-resistant Staphylococcus aureus ATCC 31007 incubated for 24 hrs by broth dilution method; format: functional; details: ATCC 31007, 24 h
Escherichia coli = assay: Antibacterial activity against penicillin-susceptible Escherichia coli ATCC 25922 incubated for 24 hrs by broth dilution method; format: functional; details: ATCC 25922, 24 h; summary of the method: as §2
Streptococcus pneumoniae [10] = assay: Ratio of MBC to MIC for erythromycin-resistant Streptococcus pneumoniae AB11 expressing the ermB and mefA; format: functional
Streptococcus pneumoniae [11] = assay: Ratio of MIC for CAM to MIC for test compound for antibacterial activity against erythromycin-resistant Streptococcus pneumoniae B1 expressing the ermB incubated for 24 hrs by broth dilution method; format: functional; summary of the method: as §1
Streptococcus pneumoniae [12] = assay: Antibacterial activity against erythromycin-resistant Streptococcus pneumoniae B1 expressing the ermB incubated for 24 hrs by broth dilution method; format: functional
Streptococcus pneumoniae [13] = assay: Bactericidal activity against erythromycin-resistant Streptococcus pneumoniae AB11 expressing the ermB and mefA incubated for 24 hrs followed by re-plating on tryptic soy agar plates for 24 hrs by broth microdilution assay; format: functional
Summary of the method: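 Follows the 24 h, 37 °C CAMH broth microdilution MIC plate; contents of clear wells plated onto tryptic soy agar and incubated 24 h at 37 °C; MBC taken as the lowest concentration giving no colonies.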

Streptococcus pneumoniae [14] = assay: Antibacterial activity against erythromycin-resistant Streptococcus pneumoniae AB11 expressing the ermB and mefA incubated for 24 hrs by broth dilution method; format: functional
Pseudomonas aeruginosa = assay: Antibacterial activity against penicillin-susceptible Pseudomonas aeruginosa ATCC 27853 incubated for 24 hrs by broth dilution method; format: functional; details: ATCC 27853, 24 h; summary of the method: as §2
Staphylococcus aureus [15] = assay: Ratio of MBC to MIC for erythromycin-susceptible Staphylococcus aureus ATCC 25923; format: functional
Staphylococcus aureus [16] = assay: Bactericidal activity against erythromycin-susceptible Staphylococcus aureus ATCC 25923 incubated for 24 hrs followed by re-plating on tryptic soy agar plates for 24 hrs by broth microdilution assay; format: functional; details: ATCC 25923, 24 h
Summary of the method: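 Built on the broth microdilution MIC set-up (CAMH, 24 h, 37 °C). After 24 h, contents of clear wells were plated on tryptic soy agar and incubated 24 h at 37 °C. MBC was taken as the lowest concentration giving no colonies.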

[17] = Cytotoxicity against human MCF7 cells assessed as viable cells at 64 to 128 ug/ml incubated for 24 hrs by MTT assay relative to control; format: cell-based; details: read-out: Activity
Summary of the method: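 MCF-7 cells were seeded at 10^4 cells/well and allowed to settle overnight. Compound was added for 24 h, with CAM as control and DMSO as vehicle control. MTT (5 mg/mL stock) was then added for 4 h at 37 °C, formazan dissolved in DMSO for 10 min, and absorbance read at 570 nm. Read-out was percent viable cells.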

With CCCc1ccc(-n2cc(COC[C@@H]3CN(C)C[C@@H](C)[C@@H](O)[C@H](C)C[C@@](C)(OC)[C@H](O[C@@H]4O[C@H](C)C[C@H](N(C)C)[C@H]4O)[C@@H](C)[C@H](O[C@H]4C[C@@](C)(OC)[C@@H](O)[C@H](C)O4)[C@@H](C)C(=O)O3)nn2)cc1 as the compound, how does the Ratio (Streptococcus pyogenes [1]) read?
Its Ratio is 8 - 16.

And the MIC (Streptococcus pyogenes [2])?
Its MIC is 32 µg/mL (≈ 34.3 µM).

And the MIC (Streptococcus pyogenes [3])?
The MIC was 4 µg/mL (≈ 4.28 µM).

And the Ratio (Staphylococcus aureus [4])?
The Ratio was 8 - 16.

What about the Ratio (Staphylococcus aureus [5]) of the same compound?
The Ratio was 8 - 16.

What about the MIC (Staphylococcus aureus [6]) of the same compound?
The MIC was 16 µg/mL (≈ 17.1 µM).

What about the Ratio (Streptococcus pneumoniae [7]) of the same compound?
The Ratio was 8 - 16.

What about the MIC (Bacillus subtilis) of the same compound?
Its MIC is 1 µg/mL (≈ 1.07 µM).

And the MIC (Staphylococcus aureus [8])?
The MIC was 4 µg/mL (≈ 4.28 µM).

And the MIC (Staphylococcus aureus [9])?
Its MIC is 32 µg/mL (≈ 34.3 µM).

And the MIC (Escherichia coli)?
Its MIC is 64 µg/mL (≈ 68.5 µM).

And the Ratio (Streptococcus pneumoniae [10])?
The Ratio was 8.

What about the Ratio (Streptococcus pneumoniae [11]) of the same compound?
The Ratio was 8 - 16.

And the MIC (Streptococcus pneumoniae [12])?
Its MIC is 16 µg/mL (≈ 17.1 µM).

What about the MBC (Streptococcus pneumoniae [13]) of the same compound?
Its MBC is 64 µg/mL (≈ 68.5 µM).

And the MIC (Streptococcus pneumoniae [14])?
Its MIC is 8 µg/mL (≈ 8.56 µM).

What about the MIC (Pseudomonas aeruginosa) of the same compound?
Its MIC is over 128 µg/mL.

With CO[C@]1(C)C[C@@H](C)[C@H](O)[C@H](C)CN(C)C[C@@H](COCc2cn(-c3ccc(C(C)C)cc3)nn2)OC(=O)[C@H](C)[C@@H](O[C@H]2C[C@@](C)(OC)[C@@H](O)[C@H](C)O2)[C@H](C)[C@H]1O[C@@H]1O[C@H](C)C[C@H](N(C)C)[C@H]1O as the compound, how does the Ratio (Streptococcus pyogenes [1]) read?
Its Ratio is 8 - 16.

And the MIC (Streptococcus pyogenes [2])?
Its MIC is 16 µg/mL (≈ 17.1 µM).

And the MIC (Streptococcus pyogenes [3])?
The MIC was 4 µg/mL (≈ 4.28 µM).

What about the Ratio (Staphylococcus aureus [4]) of the same compound?
Its Ratio is 8 - 16.

And the Ratio (Staphylococcus aureus [5])?
Its Ratio is 8 - 16.

And the MIC (Staphylococcus aureus [6])?
Its MIC is 32 µg/mL (≈ 34.3 µM).

What about the Ratio (Streptococcus pneumoniae [7]) of the same compound?
Its Ratio is 8 - 16.

What about the MIC (Bacillus subtilis) of the same compound?
Its MIC is 1 µg/mL (≈ 1.07 µM).

And the MIC (Staphylococcus aureus [8])?
Its MIC is 4 µg/mL (≈ 4.28 µM).

What about the MIC (Staphylococcus aureus [9]) of the same compound?
The MIC was 32 µg/mL (≈ 34.3 µM).

And the MIC (Escherichia coli)?
The MIC was 64 µg/mL (≈ 68.5 µM).

And the Ratio (Streptococcus pneumoniae [11])?
Its Ratio is 8 - 16.

What about the MIC (Streptococcus pneumoniae [12]) of the same compound?
Its MIC is 16 µg/mL (≈ 17.1 µM).

And the MIC (Streptococcus pneumoniae [14])?
Its MIC is 16 µg/mL (≈ 17.1 µM).

And the MIC (Pseudomonas aeruginosa)?
Its MIC is 128 µg/mL (≈ 137 µM).

For CC[C@H]1OC(=O)[C@H](C)[C@@H](O[C@H]2C[C@@](C)(OC)[C@@H](O)[C@H](C)O2)[C@H](C)[C@@H](O[C@@H]2O[C@H](C)C[C@H](N(C)C)[C@H]2O)[C@](C)(OC)C[C@@H](C)C(=O)[C@H](C)[C@@H](O)[C@]1(C)O [CLARITHROMYCIN], which MIC (Streptococcus pyogenes [2]) is on record?
Its MIC is 256 µg/mL (≈ 342 µM).

What about the MIC (Streptococcus pyogenes [3]) of the same compound?
The MIC was at most 0.03 µg/mL.

What about the Ratio (Staphylococcus aureus [15]) of the same compound?
Its Ratio is over 512.

And the MIC (Staphylococcus aureus [6])?
Its MIC is over 256 µg/mL.

What about the MIC (Bacillus subtilis) of the same compound?
Its MIC is at most 0.25 µg/mL.

And the MIC (Staphylococcus aureus [8])?
Its MIC is at most 0.25 µg/mL.

What about the MIC (Staphylococcus aureus [9]) of the same compound?
The MIC was over 256 µg/mL.

And the MIC (Escherichia coli)?
The MIC was 128 µg/mL (≈ 171 µM).

What about the Ratio (Streptococcus pneumoniae [10]) of the same compound?
Its Ratio is 1.

And the MBC (Staphylococcus aureus [16])?
Its MBC is 128 µg/mL (≈ 171 µM).

And the MIC (Streptococcus pneumoniae [12])?
The MIC was over 256 µg/mL.

And the MBC (Streptococcus pneumoniae [13])?
Its MBC is 128 µg/mL (≈ 171 µM).

What about the MIC (Streptococcus pneumoniae [14]) of the same compound?
Its MIC is 128 µg/mL (≈ 171 µM).

And the MIC (Pseudomonas aeruginosa)?
Its MIC is 32 µg/mL (≈ 42.8 µM).

Which MIC (Streptococcus pyogenes [2]) does the source give for CO[C@]1(C)C[C@@H](C)[C@H](O)[C@H](C)CN(C)C[C@H](COCc2cn(-c3ccccc3)nn2)OC(=O)[C@H](C)[C@@H](O[C@H]2C[C@@](C)(OC)[C@@H](O)[C@H](C)O2)[C@H](C)[C@H]1O[C@@H]1O[C@H](C)C[C@H](N(C)C)[C@H]1O here?
Its MIC is 128 µg/mL (≈ 143 µM).

And the MIC (Streptococcus pyogenes [3])?
The MIC was 0.25 µg/mL (≈ 0.28 µM).

What about the viability at 24 h [17] of the same compound?
The viability at 24 h was 60%.

And the Ratio (Staphylococcus aureus [15])?
The Ratio was over 512.

And the MIC (Staphylococcus aureus [6])?
The MIC was over 256 µg/mL.

And the MIC (Bacillus subtilis)?
The MIC was at most 0.25 µg/mL.

What about the MIC (Staphylococcus aureus [8]) of the same compound?
Its MIC is at most 0.25 µg/mL.

And the MIC (Staphylococcus aureus [9])?
The MIC was over 256 µg/mL.

What about the MIC (Escherichia coli) of the same compound?
Its MIC is 64 µg/mL (≈ 71.7 µM).

What about the MBC (Staphylococcus aureus [16]) of the same compound?
The MBC was 128 µg/mL (≈ 143 µM).

And the MIC (Streptococcus pneumoniae [12])?
The MIC was over 256 µg/mL.

And the MIC (Streptococcus pneumoniae [14])?
Its MIC is 128 µg/mL (≈ 143 µM).

And the MIC (Pseudomonas aeruginosa)?
Its MIC is 16 µg/mL (≈ 17.9 µM).

What does the source list for COc1cccc(-n2cc(COC[C@H]3CN(C)C[C@@H](C)[C@@H](O)[C@H](C)C[C@@](C)(OC)[C@H](O[C@@H]4O[C@H](C)C[C@H](N(C)C)[C@H]4O)[C@@H](C)[C@H](O[C@H]4C[C@@](C)(OC)[C@@H](O)[C@H](C)O4)[C@@H](C)C(=O)O3)nn2)c1?
MIC (Streptococcus pyogenes [2]): 128 µg/mL (≈ 139 µM); MIC (Streptococcus pyogenes [3]): 0.5 µg/mL (≈ 0.542 µM); viability at 24 h [17]: 60%; Ratio (Staphylococcus aureus [15]): >512; MIC (Staphylococcus aureus [6]): > 256 µg/mL; MIC (Bacillus subtilis): ≤ 0.25 µg/mL; MIC (Staphylococcus aureus [8]): ≤ 0.25 µg/mL; MIC (Staphylococcus aureus [9]): > 256 µg/mL; MIC (Escherichia coli): 64 µg/mL (≈ 69.4 µM); MBC (Staphylococcus aureus [16]): > 128 µg/mL; MIC (Streptococcus pneumoniae [12]): > 256 µg/mL; MIC (Streptococcus pneumoniae [14]): 128 µg/mL (≈ 139 µM); MIC (Pseudomonas aeruginosa): 32 µg/mL (≈ 34.7 µM)

Reference: ChEMBL document CHEMBL4334458, “Design, synthesis and antibacterial evaluation of novel 15-membered 11a-azahomoclarithromycin derivatives with the 1, 2, 3-triazole side chain” (Eur J Med Chem, 2019)
